Measured values as given in PubChem BioAssay AID588418 (The Scripps Research Institute Molecular Screening Center, 2011).
Calls of active or inactive are those of the source.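 How the source made its calls: active means IC50 at or below 1000 nM; inactive means IC50 above 1000 nM.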

Target: Protein-arginine deiminase type-4 (Homo sapiens) (UniProt Q9UM07)
Experiment: recombinant human PAD4 inhibitors – biochemical, BAEE substrate, citrulline absorbance, 7-point 0-10 µM, late-stage follow-up (AID 588418)
Conditions: recombinant PAD4, BAEE citrulline colorimetric absorbance
Method in brief: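 Incubation: 15 min enzyme–compound pre-incubation plus 15 min substrate reaction, 37 °C; Assay system: recombinant PAD4; Amount: PAD4 at 0.2 µM; Doses: 7 points, 0–10 µM; Medium: Tris-HCl buffer pH 7.6 with 10 mM CaCl2 and 2 mM DTT; Technique: absorbance at 540 nm, colorimetric; Reagent: BAEE substrate at 10 mM.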

Chain of Protein-arginine deiminase type-4 (Homo sapiens) (Q9UM07 whole entry, looked up): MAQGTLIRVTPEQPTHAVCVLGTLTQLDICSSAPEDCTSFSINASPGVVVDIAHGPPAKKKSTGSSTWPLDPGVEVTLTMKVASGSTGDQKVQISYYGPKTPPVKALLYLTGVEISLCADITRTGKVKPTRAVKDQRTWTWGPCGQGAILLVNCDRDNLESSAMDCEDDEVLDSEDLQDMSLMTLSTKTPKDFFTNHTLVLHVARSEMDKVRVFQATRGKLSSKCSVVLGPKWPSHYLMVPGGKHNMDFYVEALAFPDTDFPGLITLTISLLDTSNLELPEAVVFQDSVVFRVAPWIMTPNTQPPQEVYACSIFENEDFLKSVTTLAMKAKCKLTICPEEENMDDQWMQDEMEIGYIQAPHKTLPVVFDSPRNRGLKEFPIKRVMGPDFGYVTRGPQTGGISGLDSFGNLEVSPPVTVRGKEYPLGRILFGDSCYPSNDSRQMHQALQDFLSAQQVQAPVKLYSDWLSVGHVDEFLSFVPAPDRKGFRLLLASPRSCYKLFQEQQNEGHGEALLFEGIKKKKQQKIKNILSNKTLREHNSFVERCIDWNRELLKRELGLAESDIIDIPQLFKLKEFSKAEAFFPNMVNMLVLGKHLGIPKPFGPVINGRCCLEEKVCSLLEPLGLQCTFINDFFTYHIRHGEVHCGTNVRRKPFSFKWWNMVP

IC50: inactive
Compound: COC1=C(N)C(=O)c2ncccc2C1=O
